This is an account of results in ChEMBL document CHEMBL3045579, “Herbicidal activity of cineole derivatives” (2010).

The source made the active and inactive calls. The calls are words filed in the database; no cut-off is given here.

Holding throughout (assay type): functional
The subject of experiment [1] is Radish. The experiment is described as follows: Pre-emergence herbicidal activity against Raphanus sativus var.Long scarlet (radish) seeds assessed as shoot length at 0.1 mol/l at 25 degC after 72 hr by laboratory-based agar medium bioassay relative to control. In a few lines: (§1)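 Solutions tested at 1 to 1 × 10^-4 mol L^-1. 10 seeds/dish, 5 randomized replicate dishes angled ~70°. Incubated 72 h at 25 °C in light. Solvent and no-solvent controls. Germination, root length and shoot length recorded.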

In experiment [2] the test system is Lolium rigidum. In words: Pre-emergence herbicidal activity against Lolium rigidum seeds assessed as concentration required to suppress shoot growth at 25 degC after 72 hr by laboratory-based agar medium bioassay.
In experiment [3] the test system is Radish. The experiment is described as follows: Pre-emergence herbicidal activity against Raphanus sativus var.Long scarlet (radish) seeds assessed as concentration required to suppress seed germination at 25 degC after 72 hr by laboratory-based agar medium bioassay.
Experiment [4] relates to Lolium rigidum. The experiment is described as follows: Pre-emergence herbicidal activity against Lolium rigidum seeds assessed as shoot length at 0.1 mol/l at 25 degC after 72 hr by laboratory-based agar medium bioassay relative to 1,8-Cineole. In a few lines: (§2)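 Agar-plate assay as above: compound in organic solvent evaporated onto Ca/B water agar, 10 seeds × 5 dishes, 72 h at 25 °C in light. Germination, root length or shoot length at 0.1 mol L^-1 expressed relative to 1,8-cineole.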

For experiment [5], the system named is Lolium rigidum. In words: Pre-emergence herbicidal activity against Lolium rigidum seeds assessed as concentration required to suppress seed germination at 25 degC after 72 hr by laboratory-based agar medium bioassay.
Experiment [6] concerns Lolium rigidum. In words: Pre-emergence herbicidal activity against Lolium rigidum seeds assessed as root length at 0.1 mol/l at 25 degC after 72 hr by laboratory-based agar medium bioassay relative to control. In a few lines:
as §1

For experiment [7], the system named is Lolium rigidum. In words: Pre-emergence herbicidal activity against Lolium rigidum seeds assessed as shoot length at 0.1 mol/l at 25 degC after 72 hr by laboratory-based agar medium bioassay relative to control. In a few lines:
as §1

The subject of experiment [8] is Lolium rigidum. In words: Pre-emergence herbicidal activity against Lolium rigidum seeds assessed as seed germination at 0.1 mol/l at 25 degC after 72 hr by laboratory-based agar medium bioassay relative to control. In a few lines: as §1
The test system of experiment [9] is Lolium rigidum. In words: Pre-emergence herbicidal activity against Lolium rigidum seeds assessed as concentration required to suppress root growth at 25 degC after 72 hr by laboratory-based agar medium bioassay.
Experiment [10] relates to Radish. In words: Pre-emergence herbicidal activity against Raphanus sativus var.Long scarlet (radish) seeds assessed as concentration required to suppress root growth at 25 degC after 72 hr by laboratory-based agar medium bioassay.
Experiment [11] deals with Radish. In words: Pre-emergence herbicidal activity against Raphanus sativus var.Long scarlet (radish) seeds assessed as root length at 0.1 mol/l at 25 degC after 72 hr by laboratory-based agar medium bioassay relative to control. In a few lines: as §1
Experiment [12] concerns Radish. The experiment is described as follows: Pre-emergence herbicidal activity against Raphanus sativus var.Long scarlet (radish) seeds assessed as root length at 0.1 mol/l at 25 degC after 72 hr by laboratory-based agar medium bioassay relative to 1,8-Cineole. In a few lines: as §2
The test system of experiment [13] is Lolium rigidum. In words: Pre-emergence herbicidal activity against Lolium rigidum seeds assessed as root length at 0.1 mol/l at 25 degC after 72 hr by laboratory-based agar medium bioassay relative to 1,8-Cineole. In a few lines: as §2
Experiment [14] deals with Radish. The experiment is described as follows: Pre-emergence herbicidal activity against Raphanus sativus var.Long scarlet (radish) seeds assessed as concentration required to suppress shoot growth at 25 degC after 72 hr by laboratory-based agar medium bioassay.
Experiment [15] has as its system Radish. The experiment is described as follows: Pre-emergence herbicidal activity against Raphanus sativus var.Long scarlet (radish) seeds assessed as seed germination at 0.1 mol/l at 25 degC after 72 hr by laboratory-based agar medium bioassay relative to 1,8-Cineole. In a few lines: as §2
For experiment [16], the system named is Lolium rigidum. The experiment is described as follows: Pre-emergence herbicidal activity against Lolium rigidum seeds assessed as seed germination at 0.1 mol/l at 25 degC after 72 hr by laboratory-based agar medium bioassay relative to 1,8-Cineole. In a few lines: as §2
Experiment [17] relates to Radish. The experiment is described as follows: Pre-emergence herbicidal activity against Raphanus sativus var.Long scarlet (radish) seeds assessed as seed germination at 0.1 mol/l at 25 degC after 72 hr by laboratory-based agar medium bioassay relative to control. In a few lines:
as §1

Experiment [18] deals with Radish. The experiment is described as follows: Pre-emergence herbicidal activity against Raphanus sativus var.Long scarlet (radish) seeds assessed as shoot length at 0.1 mol/l at 25 degC after 72 hr by laboratory-based agar medium bioassay relative to 1,8-Cineole. In a few lines:
as §2

For `CC1(C)O[C@]2(C)CC[C@@H]1[C@@H](OC(=O)c1ccccc1)C2` (racemic) [3-exo-benzoxy-1,8-cineole], the Activity in experiment [1] is listed as 61%; in experiment [2] it was 0.1 mol/L; in experiment [3], 1 mol/L; in experiment [5] it was 0.1 mol/L; in experiment [6], 10.9%; in experiment [7], 41.6%. The Activity in experiment [8] is reported as 82.2%; in experiment [9], 0.01 mol/L; in experiment [10], 0.01 mol/L; in experiment [11] it was 42.4%; in [14] it was 0.1 mol/L; in [17], 98%. For the same molecule, the Ratio in [4] is on record as 0.7; in [12], 0.8; in experiment [13] it was 2.1; in experiment [15] it was 0.3; in experiment [16], 0.4; in [18], 1.1.

Regarding `CC1(C)O[C@]2(C)CC[C@@H]1[C@@H](O)C2` (racemic) [3-exo-hydroxy-1,8-cineole], the Activity in [1] came to 46.5%; in experiment [2] it was 0.01 mol/L; in experiment [3], 0.1 mol/L; in experiment [5], 0.1 mol/L; in experiment [6], 16.6%; in experiment [7], 10.2%. Besides, the Activity came to 2.6% in experiment [8]; 0.1 mol/L in experiment [9]; 0.01 mol/L in experiment [10]; 26.8% in [11]; 0.1 mol/L in [14]; 2.4% in experiment [17]. In addition, the Ratio in [4] stood at 2.8; in experiment [12], 1.4; in [13], 1.3; in [15], 14.2; in experiment [16] it was 11.6; in experiment [18] it was 1.4.

`CC1(C)OC2(C)CC[C@H]1C[C@H]2O` (single isomer, unassigned) [2-endo-hydroxy-1,8-cineole]: the Activity came to 0% in [1]; 0.01 mol/L in [2]; 0.01 mol/L in experiment [3]; 0.1 mol/L in experiment [5]; 39.5% in [6]; 15.4% in [7]. The Activity was determined as 51.5% in experiment [8]; 0.1 mol/L in [9]; 0.01 mol/L in [10]; 6.8% in experiment [11]; 0.1 mol/L in experiment [14]; 2.6% in [17]. Also, the Ratio in [4] amounted to 1.8; in experiment [12], 5.5; in experiment [13] it was 0.6; in [15], 13.1; in experiment [16] it was 0.6. Besides, the inhibition entry in [18] was “Active”.

Take `CC(=O)O` [ACETIC ACID]: the Activity in experiment [1] is given as 0%; in experiment [2], 0.01 mol/L; in [3], 0.1 mol/L; in [5], 0.1 mol/L; in [6] it was 0%; in experiment [7], 0%. In addition, the Activity was 0% in [8]; 0.01 mol/L in experiment [9]; 0.1 mol/L in [10]; 0% in experiment [11]; 0.1 mol/L in experiment [14]; 0% in experiment [17]. Also, the inhibition entry in experiment [4], in experiment [12], in experiment [13], in experiment [15], in experiment [16] and in experiment [18] was “Active” each time.

Regarding `O=C(O)c1ccccc1` [BENZOIC ACID], the Activity is 0% in [1]; 0.0001 mol/L in experiment [2]; 0.1 mol/L in [3]; 0.01 mol/L in [5]; 0% in [6]; 0% in [7]. Moreover, the Activity is 0% in experiment [8]; 0.0001 mol/L in experiment [9]; 0.01 mol/L in experiment [10]; 0% in [11]; 0.01 mol/L in experiment [14]; 0% in experiment [17]. For the same molecule, the inhibition entry in [4], in experiment [12], in experiment [13], in [15], in experiment [16] and in experiment [18] was “Active” in each case.

With `CCCC(=O)O` [BUTYRIC ACID], the Activity in [1] is 0%; in experiment [2] it was 0.1 mol/L; in experiment [3] it was 0.1 mol/L; in experiment [5], 0.01 mol/L; in experiment [6] it was 0%; in [7] it was 0%. Further, the Activity in experiment [8] was determined as 0%; in [9] it was 0.01 mol/L; in experiment [10], 0.01 mol/L; in experiment [11], 0%; in experiment [14] it was 0.01 mol/L; in [17] it was 0%. The inhibition entry in experiment [4], in [12], in [13], in experiment [15], in experiment [16] and in experiment [18] was “Active” each time.

Regarding `CCCCCC(=O)O` [HEXANOATE], the Activity in experiment [1] was found to be 0%; in experiment [2] it was 0.0001 mol/L; in experiment [3], 0.1 mol/L; in experiment [5], 0.01 mol/L; in experiment [6], 0%; in experiment [7], 0%. The Activity was 0% in experiment [8]; 0.0001 mol/L in experiment [9]; 0.001 mol/L in experiment [10]; 0% in experiment [11]; 0.1 mol/L in experiment [14]; 0% in [17]. The inhibition entry in experiment [4], in experiment [12], in experiment [13], in [15], in experiment [16] and in [18] was “Active” throughout.

Regarding `CC(C)(C)CC(=O)O` [T-BUTYLACETIC ACID], the Activity in [1] is listed as 0%; in [2] it was 0.0001 mol/L; in experiment [3] it was 0.1 mol/L; in [5], 0.01 mol/L; in experiment [6], 0%; in experiment [7], 0%. The Activity amounted to 0% in experiment [8]; 0.0001 mol/L in [9]; 0.01 mol/L in experiment [10]; 0% in experiment [11]; 0.1 mol/L in experiment [14]; 0% in experiment [17]. Besides, the inhibition entry in [4], in experiment [12], in experiment [13], in experiment [15], in [16] and in experiment [18] was “Active” in each case.
